Results on 1 molecule are retold here after PMC3059864 (Clinics, 2011).

The test system of one data set is PC‐3 tumor xenografts. The experiment in a line: Scintigraphic imaging of tumor‐bearing mice. Format: in vivo, Nude mice (Balb/c). Conditions: tumor‐bearing Nude mice. In outline: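 PC-3 xenograft-bearing nude mice were pretargeted with the SA:B-MORF:biotinylated BBN analogue mixture (1:1:2) for 7 or 15 h, then given 99mTc-MAG3-cMORF intravenously. Anaesthetised mice, lying horizontally, were imaged on a gamma camera with a low-energy high-resolution collimator. Acquisition used a 20% energy window at 140 keV for 180 s. Tumour region-of-interest uptake was expressed as a percentage.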

Data set [1] in a line: Biodistribution by pretargeting system in Nude mice bearing PC‐3 tumor cells. Details: species or system Nude mice (Balb/c). The following applies: mouse, in vivo, iv, 50 ul of the mixture.

With `CSCC[C@H](NC(=O)[C@H](CC(C)C)NC(=O)[C@H](Cc1c[nH]cn1)NC(=O)CNC(=O)[C@@H](NC(=O)[C@H](C)NC(=O)[C@H](Cc1c[nH]c2ccccc12)NC(=O)[C@H](CCC(N)=O)NC(=O)CCOCCOCCOCCOCCOCCOCCOCCOCCOCCOCCOCCOCCNC(=O)CCCC[C@@H]1SC[C@@H]2NC(=O)N[C@@H]21)C(C)C)C(N)=O` [B‐PEG‐BBN, Biotin‐dPEG‐Gln‐Trp‐Ala‐Val‐Gly‐His‐Leu‐Met‐NH2], the “ROI (region of interest) in scintigraphic images” value with PC‐3 tumor xenografts (7 h) turned out to be 1.47%; with PC‐3 tumor xenografts (15 h), 1.22%. For the same molecule, in data set [1], the tissue to tissue ratio worked out at 2.45.
